ChEMBL document CHEMBL3632544, “Acyl dihydropyrazolo[1,5-a]pyrimidinones as metabotropic glutamate receptor 5 positive allosteric modulators” (Bioorg Med Chem Lett, 2015)
pEC50: −log10 of the molar value.

What was measured:
[1] = target: T1, Metabotropic glutamate receptor 5 (Homo sapiens, UniProt P41594); test: Positive allosteric modulation of human mGlu5 expressed in HEK293 cells assessed as calcium mobilization; type: functional, cell-based; conditions: for pEC50: read-out: EC50
How it was run: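 Calcium mobilization read-out in HEK293 cells stably expressing human mGlu5; PAM EC50 and efficacy as % of maximal glutamate response. Mean±SEM of three or more independent determinations, each in triplicate.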
Target sequence in this assay (P41594 whole entry): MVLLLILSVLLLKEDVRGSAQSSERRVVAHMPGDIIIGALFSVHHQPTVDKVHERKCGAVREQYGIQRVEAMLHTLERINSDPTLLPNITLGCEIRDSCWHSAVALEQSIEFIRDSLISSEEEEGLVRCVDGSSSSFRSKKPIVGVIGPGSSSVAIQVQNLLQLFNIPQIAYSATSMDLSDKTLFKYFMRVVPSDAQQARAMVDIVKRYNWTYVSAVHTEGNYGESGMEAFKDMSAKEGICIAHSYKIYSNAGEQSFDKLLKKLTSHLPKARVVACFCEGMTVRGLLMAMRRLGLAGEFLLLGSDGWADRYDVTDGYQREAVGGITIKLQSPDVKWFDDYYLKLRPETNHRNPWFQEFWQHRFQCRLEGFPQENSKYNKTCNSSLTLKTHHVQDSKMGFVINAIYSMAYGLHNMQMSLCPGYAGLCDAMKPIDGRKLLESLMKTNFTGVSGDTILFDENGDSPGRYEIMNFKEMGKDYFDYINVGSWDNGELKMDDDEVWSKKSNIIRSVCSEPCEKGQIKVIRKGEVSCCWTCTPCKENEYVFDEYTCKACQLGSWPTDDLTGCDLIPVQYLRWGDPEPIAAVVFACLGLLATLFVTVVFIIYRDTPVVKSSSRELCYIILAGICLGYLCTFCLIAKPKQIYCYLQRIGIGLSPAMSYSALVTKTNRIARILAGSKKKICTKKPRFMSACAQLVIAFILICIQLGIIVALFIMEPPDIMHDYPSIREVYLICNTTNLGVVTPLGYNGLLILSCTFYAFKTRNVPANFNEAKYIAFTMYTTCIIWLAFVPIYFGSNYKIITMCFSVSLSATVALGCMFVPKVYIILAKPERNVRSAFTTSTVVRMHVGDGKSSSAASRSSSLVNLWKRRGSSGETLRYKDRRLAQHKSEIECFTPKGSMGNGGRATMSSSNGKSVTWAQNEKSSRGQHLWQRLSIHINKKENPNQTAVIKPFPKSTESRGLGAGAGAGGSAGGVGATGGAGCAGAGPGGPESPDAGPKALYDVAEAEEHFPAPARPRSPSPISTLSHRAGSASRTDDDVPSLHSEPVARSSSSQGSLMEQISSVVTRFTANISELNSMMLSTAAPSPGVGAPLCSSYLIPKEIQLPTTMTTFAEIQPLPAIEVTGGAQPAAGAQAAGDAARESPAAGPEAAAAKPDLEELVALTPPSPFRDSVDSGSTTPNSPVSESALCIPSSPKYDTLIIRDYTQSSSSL

[2] = target: T1, Metabotropic glutamate receptor 5; test: Positive allosteric modulation of human mGlu5 expressed in HEK293 cells assessed as calcium mobilization relative to glutamate; type: functional, cell-based
How it was run: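 Calcium mobilization in HEK293 cells expressing human mGlu5, reported as EC50 and % Glu Max. Mean±SEM of three or more independent determinations, each run in triplicate.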
Target sequence in this assay (P41594 21-1212 limits assumed): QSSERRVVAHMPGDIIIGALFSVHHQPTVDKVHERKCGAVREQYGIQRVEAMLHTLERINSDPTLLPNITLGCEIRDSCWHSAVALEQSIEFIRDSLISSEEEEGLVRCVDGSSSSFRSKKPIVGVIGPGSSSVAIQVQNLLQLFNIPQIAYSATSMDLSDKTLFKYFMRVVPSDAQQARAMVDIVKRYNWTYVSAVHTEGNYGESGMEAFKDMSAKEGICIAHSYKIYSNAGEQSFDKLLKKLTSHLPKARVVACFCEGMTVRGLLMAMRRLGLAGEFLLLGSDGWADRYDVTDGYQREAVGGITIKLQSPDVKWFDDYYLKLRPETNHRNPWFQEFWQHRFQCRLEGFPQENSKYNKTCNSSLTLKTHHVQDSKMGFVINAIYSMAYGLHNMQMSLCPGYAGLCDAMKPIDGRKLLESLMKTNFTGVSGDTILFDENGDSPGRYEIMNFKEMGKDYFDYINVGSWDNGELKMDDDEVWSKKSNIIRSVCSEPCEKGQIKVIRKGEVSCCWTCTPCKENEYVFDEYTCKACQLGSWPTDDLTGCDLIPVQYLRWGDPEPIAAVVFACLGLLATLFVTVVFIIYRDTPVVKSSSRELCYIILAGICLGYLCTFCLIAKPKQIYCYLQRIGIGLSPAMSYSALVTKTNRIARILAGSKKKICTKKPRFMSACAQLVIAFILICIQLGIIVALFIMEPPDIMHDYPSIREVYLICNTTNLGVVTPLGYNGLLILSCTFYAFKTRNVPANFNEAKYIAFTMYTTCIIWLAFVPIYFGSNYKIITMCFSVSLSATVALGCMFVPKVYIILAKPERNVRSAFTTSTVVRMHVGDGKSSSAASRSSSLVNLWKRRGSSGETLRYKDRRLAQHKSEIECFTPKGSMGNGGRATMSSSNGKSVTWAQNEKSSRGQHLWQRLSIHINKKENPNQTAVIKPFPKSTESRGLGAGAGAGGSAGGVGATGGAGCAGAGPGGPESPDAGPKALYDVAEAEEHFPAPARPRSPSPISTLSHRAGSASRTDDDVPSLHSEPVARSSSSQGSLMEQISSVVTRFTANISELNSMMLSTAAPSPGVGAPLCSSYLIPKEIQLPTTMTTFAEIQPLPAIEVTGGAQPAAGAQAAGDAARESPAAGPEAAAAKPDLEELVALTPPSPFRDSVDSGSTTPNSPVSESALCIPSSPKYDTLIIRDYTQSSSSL

Row | Structure (SMILES) | pEC50 [1] | %max [2] | EC50 ([1]; hek293) | EC50 ([1]; read-out: pEC50 (converted))
1 | CC(=O)N1CCCn2nc(CNc3ccccc3)cc21 | < 5.00 | 20% |  | 
2 | O=C(c1ccccc1)N1CCCn2nc(COc3ccccc3)cc21 | 6.21 | 63% |  | 
3 | CC(=O)N1CCCn2nc(C[S+]([O-])c3ccccc3)cc21 (stereo not drawn) |  | < 15% | Not Active | > 31600 nM
4 | O=C(C1CC1)N1CCCn2nc(COc3ccccc3)cc21 | 6.25 | 61% |  | 525 nM
5 | CC(=O)N1CCCn2nc(CN3CCCc4ccccc43)cc21 | < 5.00 | 48% |  | 
6 | O=C(C1CCCC1)N1CCCn2nc(COc3ccccc3)cc21 | 5.76 | 41% |  | 
7 | CC(=O)N1CCCn2cc(COc3ccccc3)nc21 |  |  | Not Active | 
8 | O=C(c1ccccn1)N1CCCn2nc(COc3ccccc3)cc21 | < 5.00 | 44% |  | 
9 | O=C(c1ccco1)N1CCCn2nc(COc3ccccc3)cc21 |  | < 15% | Not Active | > 31600 nM
10 | CC(=O)N1CCCn2nc(CN(C)C3C4CC3C4)cc21 (stereo not drawn) |  | < 15% | Not Active | > 31600 nM
11 | CC(=O)N1CCCn2nc(CS(=O)(=O)c3ccccc3)cc21 |  | < 15% | Not Active | > 31600 nM
12 | O=C(c1ccccc1F)N1CCCn2nc(COc3ccccc3)cc21 | 5.95 | 62% |  | 
13 | O=C(C1CCC1)N1CCCn2nc(COc3ccccc3)cc21 | 5.91 | 41% |  | 
14 | O=C(c1ccc(F)cc1)N1CCCn2nc(COc3ccccc3)cc21 | 6.22 | 63% |  | 
15 | CC(=O)N1CCCc2nc(COc3ccccc3)sc21 | 6.05 |  |  | 
16 | CC(=O)N1CCCn2nc(COc3cc(F)cc(C#N)c3)cc21 | < 5.00 | 39% |  | 
17 | O=C(Cc1ccccc1)N1CCCn2nc(COc3ccccc3)cc21 | 6.42 | 72% |  | 372 nM
18 | CC(=O)N1CCCn2nc(COc3ccncc3)cc21 |  | < 15% | Not Active | > 31600 nM

Row | Structure (SMILES) | pEC50 [1] | %max [2] | EC50 ([1]; hek293) | EC50 ([1]; read-out: pEC50 (converted))
19 | O=C(c1ccc(Cl)cc1)N1CCCn2nc(COc3ccccc3)cc21 | 6.41 | 68% |  | 
20 | CC(=O)N1CCCn2nc(COc3cccc(F)c3)cc21 | 6.58 | 58% |  | 240 nM
21 | CC(C)(C)C(=O)N1CCCn2nc(COc3ccccc3)cc21 | 6.05 | 64% |  | 
22 | O=C(c1ccncc1)N1CCCn2nc(COc3ccccc3)cc21 | < 5.00 | 51% |  | 
23 | CC(=O)N1CCCn2nc(CSc3ccccc3)cc21 | 5.41 | 39% |  | 
24 | O=C(c1cccc(F)c1)N1CCCn2nc(COc3ccccc3)cc21 | 6.23 | 61% |  | 
25 | CC(=O)N1CCCn2nc(COc3ccc(F)cc3)cc21 | < 5.00 | 56% |  | 
26 | O=C(c1ccno1)N1CCCn2nc(COc3ccccc3)cc21 | 5.56 | 22% |  | 
27 | O=C(c1nccs1)N1CCCn2nc(COc3ccccc3)cc21 | 6.59 | 24% |  | 
28 | CC(=O)N1CCCn2nc(COc3ccccc3)nc21 | 5.47 |  |  | 
29 | CC(=O)N1CCCn2nc(COc3cccnc3)cc21 |  | < 15% | Not Active | > 31600 nM
30 | CC(=O)N1CCCn2nc(CN3CCc4ccccc43)cc21 |  | < 15% | Not Active | > 31600 nM
31 | CC(C)C(=O)N1CCCn2nc(COc3ccccc3)cc21 | 5.77 | 59% |  | 
32 | CC(=O)N1CCCn2nc(COc3cc(F)cc(F)c3)cc21 | 5.90 | 63% |  | 
33 | CC(=O)N1c2cc(COc3ccccc3)nn2CCC1c1ccccc1 (stereo not drawn) | 5.27 | 38% |  | 
34 | CC(=O)N1CCCn2nc(COc3ccccc3)c(F)c21 | 5.49 |  |  | 
35 | CC(=O)N1c2cc(COc3ccccc3)nn2CCC1C (stereo not drawn) | 6.10 | 67% |  | 
36 | CCC(=O)N1CCCn2nc(COc3ccccc3)cc21 | 6.48 | 48% |  | 
